# sdo1 growth = compounds rescuing growth of sdo1-depleted yeast, bone marrow failure model; S. cerevisiae sdo1-depleted JHY4D growth rescue, OD600 30 h; hits give high values; pdr5 snq2 efflux-pump mutant strain; z-score at 10 µM; actives 0.21% (n = 140,000); AID 817;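 active = z-score above 3 at both the 24 hr and the 30 hr optical density reads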
# RAM inhibit = blocks the yeast RAM network; S. cerevisiae dse1pr::URA3 reporter, 5-FOA growth OD615, 2 d; analog-sensitive cbk1-as2 kinase mutant strain; inhibition, % at 50 µM; actives 1.8% (n = 190,000); AID 868;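 active = inhibition above a set limit, 3 SD over mean compound inhibition, cut at about 8.4% in these data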;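 also: inhibition rescues growth on 5-FOA so higher OD means more RAM inhibition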
# BB579 growth dn = reduces growth of yeast BB579 in restrictive medium. S. cerevisiae BB579 growth, OD615, 48 h. inhibition, % at 10 µM. AID 804. actives 0.51% (n = 140,000);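 active = inhibition above a set limit, 3 SD over the mean compound inhibition, cut at about 44% in these data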
#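 controls = amphotericin B 10 µg/mL, positive | assay system = DeaD yeast strain BB579 | schedule = 48 h compound exposure at 30 °C after 4 h preincubation | detection = OD615 turbidity measurement | medium = restrictive CSMM-D medium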
# Measles CPE = protection of cells from measles virus | Measles virus-infected cells, CPE protection, absorbance | protection (pct of control), % at 4 µM | actives 1.5% (n = 140,000) | AID 841; in the data active = protection mostly above about 24%, no sharp cut-off; inactive = mostly below about 26%
# Yeast lifespan up = yeast lifespan extension; inhibition of the nicotinamide effect, % at 10 µM; actives 0.68% (n = 130,000); S. cerevisiae growth with nicotinamide, OD615; deaD strain in restrictive glucose medium;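 active = inhibition above a set limit, placed 3 SD over the median of all compounds, cut at about 26% in these data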
#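 Assay system: DeaD-strain S. cerevisiae. Medium: CSMM-D glucose medium, restrictive. Reagent: nicotinamide, 1.5 mM, co-present with compound. Compound: 10 µM single point, 0.25% DMSO. Schedule: culture preincubation 4 h, compound exposure 48 h, both 30 °C. Detection: absorbance at 615 nm.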
# Numbers stand for hits; . = inactive; / = no result shown. A selection: hits, their analogues and other compounds. The true share with any hit is near 3.8%.
SMILES,sdo1 growth,RAM inhibit,BB579 growth dn,Measles CPE,Yeast lifespan up
CSc1nnc(-c2ccc(Cl)cc2Cl)o1,.,.,.,89,.
O=C(NCC1CCCO1)C(c1ccc(N2CCOCC2)cc1)N(C(=O)Cn1nnc2ccccc21)c1ccccc1F (centres undefined),/,.,/,/,/
CC(NS(=O)(=O)c1ccc(Br)cc1)C(c1cccs1)N1CCN(C)CC1 (centres undefined),.,.,.,27,.
O=C(NCc1ccccc1)c1ccc(Br)cc1,/,.,/,/,/
CCCn1c(O)c(N=NC(=O)c2ccco2)c2ccccc21,.,.,.,.,.
O=c1[nH]c2ccccc2nc1C(Cl)c1ccccc1 (centres undefined),.,.,.,.,37
Cc1ccc(C)c(SCC(=O)NC(=O)NCc2ccccc2)c1,.,11,.,.,.
Cc1cc(F)c(F)c(C(=O)N2CCN(C)CC2)c1Cl,.,.,.,.,.
CCn1c(/C=N/c2nc3ccccc3n2C)nc2ccccc21,.,.,.,.,34
Cc1oncc1-c1csc(-c2ccccc2Cl)n1,/,9.5,/,/,/
CCn1c(CNC(=O)COc2ccc(C(C)C)cc2)nnc1SCC(=O)Nc1ccc(F)cc1,.,10.0,.,.,.
CC(NC(=O)CCCCCCN1C(=O)c2ccccc2C1=O)c1ccc2c(c1)CCCC2 (centres undefined),.,11,.,.,.
NS(=O)(=O)c1ccc(N/N=C/c2ccccc2C(=O)O)c([N+](=O)[O-])c1,/,.,/,/,/
O=C(Cn1nc(-c2cccc(Cl)c2)ccc1=O)Nc1ccc(C(=O)NC2CC2)cc1,/,.,/,/,/
CC1CCCN(c2ccc([N+](=O)[O-])cc2C(=O)c2ccccc2)C1 (centres undefined),.,9.6,.,.,.
CCc1ccc(S(=O)(=O)NCc2csc(-c3ccccc3)n2)s1,.,.,.,.,.
CCCCC1C(=O)N(c2ccccc2)N(c2ccccc2)C1=O,.,.,.,60,28
Cc1ccc(-c2nnc(SCC(=O)N/N=C/c3ccc(C)s3)n2-c2ccccc2)cc1,.,.,.,.,.
CCN1C(=O)C(CC(=O)Nc2ccc(Br)cc2)N(CCCc2ccccc2)C1=S (centres undefined),.,11,.,.,.
CCn1c(SCC(=O)Nc2oc(-c3ccccc3)c(-c3ccccc3)c2C#N)nnc1-c1ccco1,.,8.8,.,.,.
CCOc1ccc(-c2nc(C#N)c(NCc3ccc4c(c3)OCO4)o2)cc1,.,11,.,.,.
CCCC(=O)NC(c1cccs1)c1cc([N+](=O)[O-])c2cccnc2c1O (centres undefined),.,.,47,.,.
CCc1cc(=O)oc2cc(OCC(=O)N(CC)CC)c(Cl)cc12,.,.,.,.,.
COc1cc(OC)cc(C(=O)NC(=S)NCc2ccco2)c1,.,9.5,.,.,.
CCC(C)c1ccc(NC(=O)COc2c(F)c(F)c(C(F)(F)F)c(F)c2F)cc1 (centres undefined),.,10,.,.,.
SMILES,sdo1 growth,RAM inhibit,BB579 growth dn,Measles CPE,Yeast lifespan up
O=C(CSCc1ccccc1Cl)Nc1c[nH]c(=O)[nH]c1=O,.,.,.,.,.
O=C(OCC(=O)N1CCN(C(=O)c2ccco2)CC1)C1=COCCO1,.,.,.,23,.
CN1OC(c2ccccc2)=C(CO)C1c1ccccc1 (centres undefined),.,.,.,.,51
CC(C)Cn1c(N)c(C(=O)COC(=O)c2ccc3ccccc3n2)c(=O)n(C)c1=O,.,.,.,.,.
CCN(CC)CCC(C)OC(c1ccccc1)c1ccccc1 (centres undefined),/,.,/,/,/
COc1ccc(-n2ncc3c(=O)n(Cc4c(F)cccc4Cl)cnc32)cc1,/,.,/,/,/
CCCOP(=O)(OCCC)C(Nc1ccc(C(C)C)cc1)c1ccc([N+](=O)[O-])cc1 (centres undefined),.,9.4,.,.,.
Cc1ccc(NC(=O)C2C(=O)N(C)c3ccccc32)cc1 (centres undefined),.,.,.,.,28
CN(C)S(=O)(=O)c1ccc(C(=O)Nc2nc(-c3cc4ccccc4o3)cs2)cc1,.,.,.,.,28
O=C(C[n+]1cccc(NC(=O)c2ccccc2)c1)c1ccccc1,.,.,.,.,.
CCOc1cc(Br)c(Br)c(C=Nc2ccc(NC(C)=O)cc2)c1O,.,.,.,.,49
O=C(CSc1oc(-c2cccs2)nc1S(=O)(=O)c1ccc(F)cc1)NCC1CCCO1 (centres undefined),.,9.1,.,.,.
O=C(O)CCC(=O)NNc1ncnc2ccccc12,/,.,/,/,/
COc1ccc(Oc2nc(SC)nc3ccccc23)cc1,.,11,.,.,.
CCOC(=O)C1CCCN(C(=O)COc2ccc(N(C)S(=O)(=O)c3ccc(F)cc3)cc2)C1 (centres undefined),/,.,/,/,/
Cn1c(CNS(=O)(=O)c2ccc(F)cc2)n[nH]c1=S,.,.,.,43,.
OCCNc1nc(-c2ccccc2)nc2ccccc12,/,.,/,/,/
Cc1ccoc1C(=O)NCc1occc1C(=O)O,.,.,.,41,.
CC(C)COc1ccc(C/C(N)=N/n2cnnc2)cc1,/,.,/,/,/
COc1ccc(C(=O)CSc2n[nH]c(C)n2)cc1[N+](=O)[O-],/,.,/,/,/
Cc1nc(NC(=O)/C=C/c2ccccc2)n[nH]1,.,.,.,.,.
CCc1ccc(OCc2nnc(SCC(=O)N3CCN(c4ccccc4)CC3)o2)cc1,.,8.4,.,.,/
Cc1c(-n2c(-c3ccccc3)nc3ccccc3c2=O)c(=O)n(-c2ccccc2)n1C,/,.,/,/,/
Cc1cc(C)cc(NC(=O)OCCN2CCN(Cc3ccccc3)CCC2=O)c1,.,.,.,.,.
CCOC(=O)CSc1nc2cc(C(=O)N3CCC(C(N)=O)CC3)ccc2c(=O)n1-c1ccccc1,.,.,.,.,.
SMILES,sdo1 growth,RAM inhibit,BB579 growth dn,Measles CPE,Yeast lifespan up
CCc1cc(=O)oc2cc(OCC(=O)O)c(Cl)cc12,.,.,.,.,.
CCNc1c(N)c(=O)oc2ccccc12,.,.,.,.,.
CCc1c(O)cc(=O)n(-c2ccccc2)c1-c1ccccc1,.,.,.,26,.
Cc1cc(C)n(-c2ccc(C(=O)OCC(=O)Nc3ccccc3[N+](=O)[O-])cc2)n1,.,.,.,.,.
CCOC(=O)c1sc(NC(=O)COC(=O)Cn2cnc3ccccc32)c(C(=O)OCC)c1C,.,.,.,.,.
Cc1cccc(NC(=O)CC2SC(=O)N(c3ccccc3)C2=O)c1 (centres undefined),.,.,50,.,.
CC(=O)Oc1ccc2ccccc2c1C(NC(=O)Cc1ccccc1)c1ccccc1 (centres undefined),.,9.6,.,.,.
Cc1c(C(=O)NC(C)C)sc2ncn(CC(=O)N3CCC(C)CC3)c(=O)c12,.,.,.,.,.
COC(=O)c1ccccc1NC(=O)c1ccc(COc2ccccc2)o1,.,9.6,.,.,.
CC(=O)OCCNc1cc(N2CCN(C)CC2)c2noc3c2c1C(=O)c1ccccc1-3,.,10,.,.,.
Clc1ccc(-n2cc(COCc3ccccc3)nn2)cc1,/,.,/,/,/
O=C(CC1S/C(=N/N=C/c2c[nH]c3ccc(OCc4ccccc4)cc23)NC1=O)Nc1ccccc1 (centres undefined),.,.,.,.,.

# High-throughput results (PubChem BioAssay)
